Bioassay records deposited in PubChem BioAssay by several laboratories.
mHtt clearance = clearance of mutant huntingtin inclusions, primary screen, imaging, HeLa Exon1htt(103Q)mCFP, confocal imaging; aggregate imaging; zero = plate's median compound well; inhibition, % at 1.5 µM; hit rate 0.42% among 47,000; AID 853, 2007;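 active means inhibition of aggregate fluorescence above about 70%, also judged a hit by eye on the cell image, limit read from the data, passing the limit was not always enough; inconclusive means no rule stated for this call; inactive means not judged a hit on image review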;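 further: cells exposed to compound for three days before fixation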
RORA act = activators of orphan receptor RORA, primary screen, cell-based, luminescence. activation, % at 10 µM. hit rate 1.5% among 65,000. AID 560, 2006. CHO-K1 Gal4-RORA LBD luciferase reporter; percent increase over mock-subtracted basal signal;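 active means activation above the mean of all tested compounds plus 3 SD, cut at about 49% in these data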
M1 agonist = M1 muscarinic receptor agonists, primary screen, CHO-M1 cells, Fluo-4 calcium, agonist mode; Muscarinic acetylcholine receptor M1; Fluo-4 calcium fluorescence; active compounds read high; B-score at 10 µM; hit rate 3% among 64,000; AID 626, 2007;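 active means fluorescence rise, raw or as B-score row- and column-corrected plate score, outside the 99.7% band of its plate's samples, either direction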
M1 antagonist = antagonists of rat M1 muscarinic receptor | CHO-M1 cells, Fluo-4 calcium, ACh EC80 antagonist mode; active compounds read low | B-score at 10 µM | hit rate 3.4% among 64,000 | AID 628, 2007;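 active means calcium fluorescence response, raw or row-and-column corrected B-score, differing from the plate sample mean either way at a set confidence level, mostly lower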
D1 mod = D1 CRE-luciferase signal change, two-sided – cell-based, HEK293 D1, dopamine EC30, D1 allosteric modulator project, primary screen. D(1A) dopamine receptor (Homo sapiens), P21728. dopamine EC30 potentiation; actives deviate in either direction. B-score at 10 µM. hit rate 5.9% among 58,000. AID 641, 2007;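 active means luminescence count or its row- and column-corrected plate score outside the 99.7% band of the plate's sample wells, on either side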
Target sequence (P21728 whole entry, looked up): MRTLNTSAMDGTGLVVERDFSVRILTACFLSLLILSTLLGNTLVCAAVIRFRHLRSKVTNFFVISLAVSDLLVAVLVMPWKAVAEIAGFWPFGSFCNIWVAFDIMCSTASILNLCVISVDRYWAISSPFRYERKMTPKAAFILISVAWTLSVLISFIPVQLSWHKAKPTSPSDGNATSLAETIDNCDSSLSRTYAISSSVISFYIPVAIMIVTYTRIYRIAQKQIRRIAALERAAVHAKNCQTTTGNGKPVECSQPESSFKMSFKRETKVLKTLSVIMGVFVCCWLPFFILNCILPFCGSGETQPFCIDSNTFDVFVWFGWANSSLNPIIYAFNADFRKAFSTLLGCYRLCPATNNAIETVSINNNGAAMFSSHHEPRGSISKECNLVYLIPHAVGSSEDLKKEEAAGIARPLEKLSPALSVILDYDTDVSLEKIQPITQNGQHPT
SF-1 act = activators of human SF-1, primary screen, cell-based, CHO-K1, Gal4-SF-1 LBD, luciferase luminescence; Steroidogenic factor 1 (Homo sapiens), Q13285; CHO-K1 Gal4-SF-1 LBD luciferase reporter; % increase over DMSO SF-1-specific signal; activation, % at 10 µM; hit rate 1.9% among 65,000; AID 522, 2006;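 active means activation above the mean activation of all tested compounds plus 3 SD, cut at about 50% in these data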
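Test system: CHO-K1 cells co-transfected with Gal4 DBD–human SF-1 LBD, 5xGal4 luciferase reporter. Quantity: 4,000 cells per well. Compound: 10 µM only. Incubation: compound added 1 h post-seeding, 20 h exposure at 37 °C, 5% CO2. Detection: SteadyLite luciferase luminescence. Replication: one test per compound.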
M1 agonist conf = rat M1 muscarinic receptor agonists, confirmation, CHO-M1 cells, Fluo-4 calcium, duplicate retest. hit rate 19% among 1,700. Fluo-4 calcium fluorescence, agonist mode; actives lie on both sides. shares compounds with M1 agonist. AID 1488, 2009. fluorescence change (max-min) at 10 µM;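 active means fluorescence change differs from the solvent-only DMSO control mean at a set confidence level in both duplicate runs; inconclusive means differs from solvent-only control mean in just one of two runs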;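 further: an EC20 dose of acetylcholine follows compound addition during the same imaging run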
M4 agonist ctr = agonist activity at rat M4 receptor, confirmation, counter-screen for M1 allosteric modulator project, cell-based, agonist mode. shares compounds with M1 agonist. CHO M4/Gqi5 cells, Fluo-4 calcium fluorescence; actives lie on both sides. fluorescence change (max-min) at 10 µM. hit rate 9% among 1,700;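 active means fluorescence change differing from the plate's solvent-only control wells at 99.7% confidence in both duplicates, whether higher or lower; inconclusive means differs from solvent controls in only one of two duplicates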
Large screens that a line does not name were inactive (follow-up assays come after a bar, where shown). The list is not random: actives were taken first. Their share in the collection is about 11%.

Cc1ccc(S(=O)(=O)N2CCN(C(=O)c3cc(=O)[nH]c4ccccc34)CC2)c(C)c1	M1 agonist 4.71 (no result: mHtt clearance) | M1 agonist conf inactive | M4 agonist ctr inactive
CC(C)c1cc(CN2CCN(CCC#N)CC2)cc(C(C)C)c1O	M1 agonist 26.9 (no result: mHtt clearance) | M1 agonist conf inactive | M4 agonist ctr inactive
COC(=O)C(C)Sc1nc2c(cnn2-c2ccc(C)cc2)c(=O)[nH]1 (centres undefined)	none
CCCc1nc(SCC(=O)N2CCN(c3ccccc3)CC2)c2c(=O)n(C)c(=O)n(C)c2n1	M1 agonist 7.2, M1 antagonist -8.1 (no result: mHtt clearance) | M1 agonist conf inactive | M4 agonist ctr inactive
Cc1cc(C)n(Cc2cc(C)c(Cn3nc(C)cc3C)cc2C)n1	none (no result: mHtt clearance)
C[N+]12CCCCC1C(COC(=O)c1ccc3c(c1)OCO3)CCC2 (centres undefined)	none (no result: RORA act, M1 agonist, M1 antagonist, D1 mod, SF-1 act)
O=C(Nc1ccc(-c2noc(CCc3ccccc3)n2)cc1)c1cccnc1	none (no result: mHtt clearance)
COc1cccc(C(=O)Nc2ccc(-c3nnc(-c4ccco4)o3)cc2)c1	M1 agonist 5.6 (no result: D1 mod) | M1 agonist conf inactive | M4 agonist ctr inconclusive
O=c1[nH]c2cc3c(cc2cc1CN(Cc1nnnn1CC1CCCO1)C1CCCCC1)OCO3 (centres undefined)	M1 agonist 3.6 (no result: mHtt clearance, D1 mod) | M1 agonist conf 92.9 | M4 agonist ctr inconclusive
Cc1cc(C)c2c(CC(=O)N(CCC#N)Cc3cccnc3)coc2c1	none
O=C1OC(c2ccccc2)=N/C1=C\N1CCCCC1	none (no result: RORA act, M1 agonist, M1 antagonist, D1 mod, SF-1 act)
CN(C)C(CNC(=O)CN1C(=O)NC2(CCc3ccccc32)C1=O)c1ccco1 (centres undefined)	none (no result: mHtt clearance)
O=C(C1CCCN(S(=O)(=O)c2cccc3nsnc23)C1)N1CCN(c2ccccn2)CC1 (centres undefined)	M1 agonist 3.15 | M1 agonist conf inactive | M4 agonist ctr inactive
COc1cc2c(cc1OC)CN(C(=O)CSc1nc(C)cc(C)c1C#N)CC2	none (no result: RORA act, M1 agonist, M1 antagonist, D1 mod, SF-1 act)
O=C(Nc1cccc(-c2nc3cccnc3s2)c1)c1ccco1	M1 agonist 6 (no result: mHtt clearance) | M1 agonist conf inconclusive | M4 agonist ctr inactive
O=C(Nc1ccc2c(c1)OCO2)N1CCN(c2cccc(C(F)(F)F)c2)CC1	M1 agonist 2.9 (no result: D1 mod) | M1 agonist conf inconclusive | M4 agonist ctr inconclusive
Cc1ccc(N2C(=O)c3oc4ccccc4c(=O)c3C2c2cccc(O)c2)nc1 (centres undefined)	mHtt clearance inconclusive
CCOCCn1c(SCc2ccc(F)cc2)nc2c1c(=O)[nH]c(=O)n2C	none (no result: mHtt clearance)
Cc1ccc2[nH]c3c(c2c1)CN(C(=O)CN1CC(C)OC(C)C1)CC3 (centres undefined)	M1 agonist 8.4 (no result: mHtt clearance, D1 mod) | M1 agonist conf inactive | M4 agonist ctr inactive
O=C(O)C1CCCN1c1ncnc2ccccc12 (centres undefined)	none
CCOC(=O)C1CCN(c2ncnc3c2cnn3-c2ccc(OC)cc2)CC1	none (no result: mHtt clearance, D1 mod)
CC(=O)NC1(C2CCCCC2=O)CCCCC1 (centres undefined)	M1 agonist 3.61 | M1 agonist conf inactive | M4 agonist ctr inactive
CCCCCCNC(=O)C(C#N)c1nc2ccccc2nc1N1CCOCC1 (centres undefined)	M1 agonist 156 | M1 agonist conf 179 | M4 agonist ctr 1619
CC1CN(c2nc3ccccc3nc2C(C#N)C(=O)OC2CCCCC2)CC(C)O1 (centres undefined)	M1 agonist 38.3 | M1 agonist conf inconclusive | M4 agonist ctr inactive
CCOc1ccc(Cl)cc1S(=O)(=O)N1CCCC1	none (no result: mHtt clearance)
O=C(C1CCN(S(=O)(=O)c2cccc3cccnc23)CC1)N1CCN(c2ccccc2)CC1	none (no result: mHtt clearance)
